Assay results taken from ChEMBL document CHEMBL1125733, “Fluoronaphthyridines and -quinolones as antibacterial agents. 3. Synthesis and structure-activity relationships of new 1-(1,1-dimethyl-2-fluoroethyl), 1-[1-methyl-1-(fluoromethyl)-2-fluoroethyl], and 1-[1,1-(difluoromethyl)-2-fluoroethyl] substituted derivatives” (J Med Chem, 1991).
Values after ≈ are worked out from the molar mass of the structure shown.

Assays:
Morganella morganii = assay: In vitro antibacterial activity against Morganella morganii A 15153; assay type: functional
Staphylococcus aureus [1] = assay: In vitro antibacterial activity (minimum inhibitory concentration, MIC) against Staphylococcus aureus A 9537.; assay type: functional
Proteus mirabilis = assay: In vitro antibacterial activity (minimum inhibitory concentration, MIC) against Proteus mirabilis A 9900; assay type: functional
Serratia marcescens = assay: In vitro antibacterial activity (minimum inhibitory concentration) against Serratia marcescens A 20019.; assay type: functional
Pseudomonas aeruginosa = assay: Compound was tested in vitro for its antibacterial activity (minimum inhibitory concentration, MIC) against Pseudomonas aeruginosa A 9843; assay type: functional
Staphylococcus aureus [2] = assay: In vitro antibacterial activity against Staphylococcus aureus A 24227; assay type: functional
Enterobacter cloacae = assay: In vitro antibacterial activity against Enterobacter cloacae A 9656; assay type: functional
Klebsiella pneumoniae = assay: In vitro antibacterial activity against Klebsiella pneumoniae A 9664; assay type: functional
Bacteroides fragilis = assay: Compound was tested in vitro for its antibacterial activity (minimum inhibitory concentration) against Bacteroides fragilis A 22862.; assay type: functional; details: A22862
Streptococcus pneumoniae = assay: In vitro antibacterial activity against Streptococcus pneumoniae A 9585; assay type: functional
Enterococcus faecalis = assay: In vitro antibacterial activity against Enterococcus faecalis A 9809; assay type: functional
Haemophilus influenzae = assay: In vitro antibacterial activity against Haemophilus influenzae A 21515; assay type: functional
Escherichia coli [3] = assay: In vitro antibacterial activity against Escherichia coli A 15119; assay type: functional
Canis familiaris = assay: Compound was evaluated in vivo in urine sample collected over 24 hours for its concentration after 25 mg/kg peroral administration to dogs.; details: route oral
Escherichia coli [4] = assay: Compound was tested for the dose to protect 50% of mice from lethal infection against Escherichia coli A 15119 after peroral administration to OF1-strain of female Swiss mice.; assay type: functional; details: po, read-out: PD50
In short: (§1)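 Compounds dissolved in sterile water and given orally to female OF1 Swiss mice weighing 18-25 g, five mice per group.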

Mus musculus = assay: Compound was evaluated in vivo in urine sample collected over 24 hours for its concentration after 40 mg/kg peroral administration to mice; assay type: functional; details: route oral
In short: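 Mice were dosed at 40 mg/kg, either orally with a blunt needle and syringe or intramuscularly, with separate groups for each route. Blood was drawn from the orbital sinus at 5, 15, 30, 60, 120 and 180 min. Urine was pooled over 24 h. Drug levels were measured by agar disk diffusion microbioassay with Salmonella enteritidis A9531 as the assay organism.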

[5] = Compound was tested for the dose to protect 50% of mice from lethal infection against Streptococcus pneumoniae after peroral administration to OF1-strain of female Swiss mice.; assay type: functional; details: po, read-out: PD50; in short: as §1

| Compound | MIC (Morganella morganii) [µg/mL] | MIC (Staphylococcus aureus [1]) [µg/mL] | MIC (Proteus mirabilis) [µg/mL] | MIC (Serratia marcescens) [µg/mL] | MIC (Pseudomonas aeruginosa) [µg/mL] | MIC (Staphylococcus aureus [2]) [µg/mL] | MIC (Enterobacter cloacae) [µg/mL] | MIC (Klebsiella pneumoniae) [µg/mL] | MIC (Bacteroides fragilis) [µg/mL] | MIC (Streptococcus pneumoniae) [µg/mL] | MIC (Enterococcus faecalis) [µg/mL] | MIC (Haemophilus influenzae) [µg/mL] | S [µg/mL] | MIC (Escherichia coli [3]) [µg/mL] | UR (Canis familiaris) [%] | ED50 (Escherichia coli [4]) [mg/kg] | UR (Mus musculus) [%] | ED50 [5] [mg/kg] |
| --- | --- | --- | --- | --- | --- | --- | --- | --- | --- | --- | --- | --- | --- | --- | --- | --- | --- | --- |
| CC(C)(CF)n1cc(C(=O)O)c(=O)c2cc(F)c(N3CCNCC3)nc21.Cl | 0.13 | 0.25 | 0.25 | 0.25 | 1 | 0.5 | 0.25 | 0.25 | 16 | 0.5 | 2 | 0.13 | 1600 | 0.13 | – | – | – | – |
| CC(C)(C)n1cc(C(=O)O)c(=O)c2cc(F)c(N3CCNCC3)cc21 | 0.25 (≈ 0.72 µM) | 0.25 (≈ 0.72 µM) | 0.25 (≈ 0.72 µM) | 0.5 (≈ 1.44 µM) | 0.5 (≈ 1.44 µM) | – | 0.13 (≈ 0.374 µM) | 0.06 (≈ 0.173 µM) | – | – | 2 (≈ 5.76 µM) | – | 130 | 0.06 (≈ 0.173 µM) | – | – | – | – |
| CC(CF)(CF)n1cc(C(=O)O)c(=O)c2cc(F)c(N3CC[C@H](N)C3)cc21.CS(=O)(=O)O | 0.016 | 0.06 | 0.03 | 0.13 | 0.25 | 0.13 | 0.06 | 0.13 | 4 | 0.5 | 0.5 | 0.001 | – | 0.008 | – | – | – | – |
| CC(C)(CF)n1cc(C(=O)O)c(=O)c2cc(F)c(N3CC(N)C3)cc21.Cl | 0.016 | 0.016 | 0.06 | 0.13 | 0.5 | 0.016 | 0.06 | 0.016 | 2 | 1 | 0.5 | 0.06 | – | 0.004 | – | – | – | – |
| CC(C)(C)n1cc(C(=O)O)c(=O)c2cc(F)c(N3CCNCC3)nc21 | 0.06 (≈ 0.172 µM) | 0.06 (≈ 0.172 µM) | 0.13 (≈ 0.373 µM) | 0.06 (≈ 0.172 µM) | 0.5 (≈ 1.44 µM) | 0.25 (≈ 0.718 µM) | 0.06 (≈ 0.172 µM) | 0.03 (≈ 0.0861 µM) | 8 (≈ 23 µM) | 1 (≈ 2.87 µM) | 1 (≈ 2.87 µM) | 0.016 (≈ 0.0459 µM) | 820 | 0.016 (≈ 0.0459 µM) | – | – | – | – |
| CC(CF)(CF)n1cc(C(=O)O)c(=O)c2cc(F)c(N3CC[C@H](N)C3)nc21.CS(=O)(=O)O | 0.5 | 8 | 4 | 2 | 8 | 4 | 0.5 | 2 | 125 | 16 | 16 | 0.25 | – | 0.5 | – | – | – | – |
| CC(C)(CF)n1cc(C(=O)O)c(=O)c2cc(F)c(N3CCNCC3)cc21.Cl | 0.016 | 0.13 | 0.03 | 0.06 | 0.25 | 0.06 | 0.03 | 0.016 | 8 | 1 | 0.25 | 0.016 | – | 0.016 | – | – | – | – |
| C[C@H]1CN(c2cc3c(cc2F)c(=O)c(C(=O)O)cn3C(C)(C)CF)C[C@@H]1N | 0.06 (≈ 0.158 µM) | 0.03 (≈ 0.0791 µM) | 0.06 (≈ 0.158 µM) | 0.13 (≈ 0.343 µM) | 0.5 (≈ 1.32 µM) | 0.06 (≈ 0.158 µM) | 0.03 (≈ 0.0791 µM) | 0.13 (≈ 0.343 µM) | 4 (≈ 10.5 µM) | 0.25 (≈ 0.659 µM) | 0.25 (≈ 0.659 µM) | 0.008 (≈ 0.0211 µM) | – | 0.008 (≈ 0.0211 µM) | – | – | – | – |
| CC(C)(C)n1cc(C(=O)O)c(=O)c2cc(F)c(N3CC[C@H](N)C3)nc21 | 0.13 (≈ 0.373 µM) | 0.004 (≈ 0.0115 µM) | 0.13 (≈ 0.373 µM) | 0.25 (≈ 0.718 µM) | 0.25 (≈ 0.718 µM) | 0.002 (≈ 0.00574 µM) | 0.03 (≈ 0.0861 µM) | 0.03 (≈ 0.0861 µM) | 1 (≈ 2.87 µM) | 0.008 (≈ 0.023 µM) | 0.06 (≈ 0.172 µM) | – | – | 0.016 (≈ 0.0459 µM) | 9 | 1.2 | 10 | > 25 |
| CC(C)(CF)n1cc(C(=O)O)c(=O)c2cc(F)c(N3C[C@H]4CC3CN4)cc21.Cl | 0.13 | 0.5 | 0.06 | 0.13 | 0.25 | 0.25 | 0.06 | 0.06 | 8 | 1 | 0.5 | 0.008 | – | 0.016 | – | – | – | – |
| CS(=O)(=O)O.C[C@H]1C[C@H](N)CN1c1cc2c(cc1F)c(=O)c(C(=O)O)cn2C(C)(C)CF | 0.5 | 0.03 | 0.13 | 0.25 | 1 | 0.03 | 0.06 | 0.13 | 4 | 0.25 | 0.25 | 0.016 | – | 0.03 | – | – | – | – |
| CC(CF)(CF)n1cc(C(=O)O)c(=O)c2cc(F)c(N3CCNCC3)cc21.Cl | 0.06 | 1 | 0.13 | 0.5 | 1 | 2 | 0.25 | 0.13 | 16 | 8 | 1 | 0.06 | – | 0.13 | – | – | – | – |

Now from value to compound, other results behind:

| MIC (Morganella morganii) [µg/mL] | MIC (Staphylococcus aureus [1]) [µg/mL] | MIC (Proteus mirabilis) [µg/mL] | MIC (Serratia marcescens) [µg/mL] | MIC (Pseudomonas aeruginosa) [µg/mL] | MIC (Staphylococcus aureus [2]) [µg/mL] | MIC (Enterobacter cloacae) [µg/mL] | MIC (Klebsiella pneumoniae) [µg/mL] | MIC (Bacteroides fragilis) [µg/mL] | MIC (Streptococcus pneumoniae) [µg/mL] | MIC (Enterococcus faecalis) [µg/mL] | MIC (Haemophilus influenzae) [µg/mL] | S [µg/mL] | MIC (Escherichia coli [3]) [µg/mL] | Compound | UR (Canis familiaris) [%] | ED50 (Escherichia coli [4]) [mg/kg] | UR (Mus musculus) [%] | ED50 [5] [mg/kg] |
| --- | --- | --- | --- | --- | --- | --- | --- | --- | --- | --- | --- | --- | --- | --- | --- | --- | --- | --- |
| 0.13 | 4 | 1 | 0.5 | 4 | 4 | 0.25 | 0.25 | 125 | 16 | 16 | 0.25 | – | 0.13 | CC(CF)(CF)n1cc(C(=O)O)c(=O)c2cc(F)c(N3CCNCC3)nc21.Cl | – | – | – | – |
| 0.13 | 0.008 | 0.13 | 0.13 | 1 | 0.008 | 0.06 | 0.06 | 16 | 0.13 | 0.13 | 0.016 | – | 0.016 | C[C@H]1C[C@H](N)CN1c1nc2c(cc1F)c(=O)c(C(=O)O)cn2C(C)(C)CF.Cl | – | – | – | – |
| 2 | 0.5 | 4 | 2 | 32 | 1 | 1 | 2 | 125 | 8 | 4 | 0.5 | – | 0.5 | C[C@H]1C[C@H](N)CN1c1nc2c(cc1F)c(=O)c(C(=O)O)cn2C(CF)(CF)CF.Cl | – | – | – | – |
| 0.13 | 2 | 0.5 | 0.5 | 1 | 2 | 0.13 | 0.5 | 32 | 8 | 4 | 0.016 | – | 0.13 | CC(CF)(CF)n1cc(C(=O)O)c(=O)c2cc(F)c(N3CC4C[C@@H]3CN4)nc21.Cl | – | – | – | – |
| 2 | 4 | 2 | 2 | 32 | 8 | 2 | 2 | 125 | 32 | 32 | 0.25 | – | 0.5 | Cl.N[C@H]1CCN(c2nc3c(cc2F)c(=O)c(C(=O)O)cn3C(CF)(CF)CF)C1 | – | – | – | – |
| 0.25 | 4 | 1 | 1 | 4 | 4 | 0.25 | 0.5 | 125 | 32 | 32 | 0.06 | 240 | 0.25 | Cl.O=C(O)c1cn(C(CF)(CF)CF)c2nc(N3CC4C[C@@H]3CN4)c(F)cc2c1=O | – | – | – | – |
| 0.06 | 0.03 | 0.5 | 0.25 | 1 | 0.13 | 0.13 | 0.03 | 16 | 0.03 | 4 | 0.5 | – | 0.03 | CC(C)(CF)n1cc(C(=O)O)c(=O)c2cc(F)c(N3CC[C@H](N)C3)nc21.Cl | – | – | – | – |
| 0.5 | 8 | 2 | 1 | 16 | 8 | 0.5 | 1 | 125 | 32 | 16 | 0.5 | – | 0.5 | Cl.O=C(O)c1cn(C(CF)(CF)CF)c2nc(N3CCNCC3)c(F)cc2c1=O | – | – | – | – |
